A selection: hits, their analogues and other compounds. The true share with any hit is near 1.6%.
VLA-4 inh – inhibition in human VLA-4 binding assay, primary screen, VLA-4 allosteric modulator project, MLPCN library, flow cytometry, VLA-4 expressing cells; ligand binding flow cytometry; inhibition, % (about 7 µM as worked out from the volumes in the protocol); 330,000 tested, 0.2% active; AID 2557, 2010; in the data active means inhibition above about 50%
NR2E3 ag-1 – inhibitors of NR2E3-RetCOR corepressor binding, primary screen, NR2E3 agonist project, biochemical, TR-FRET, GST-NR2E3, biotin-RetCOR. 1536-well. inhibition of corepressor binding, % at 4.78 µM. 320,000 tested, 0.12% active. Photoreceptor-specific nuclear receptor (Homo sapiens), Q9Y5X4;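 active means percent inhibition above the cutoff of mean plus 3 SD of all tested compounds, set per screening campaign, cut at about 20% in these data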
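System: GST-NR2E3 and biotin-RetCOR proteins; probe or stimulus: 7 nM biotin-RetCOR; doses: compound at 4.8 µM, single dose; schedule: Compound–protein incubation for 5 h at 4 °C; detection: time-resolved FRET; read-out: percent inhibition; controls: biotin wells as high control, 0.6% DMSO wells as low control; format: 1536-well plates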
PG9 binder – binders of HIV-1 gp120 antibody PG9, primary screen, biochemical, TR-FRET | HIV-1 gp120 / PG9 antibody interaction | TR-FRET gp120-PG9 antibody binding | inhibition, % at 6.7 µM | 360,000 tested, 0.43% active | AID 624416, 2012; in the data active means inhibition above about 8.5%
NR1D1 modulator – modulators of Rev-erb alpha DNA binding, primary screen, biochemical, FITC-DNA, fluorescence polarization, uHTS. 370,000 tested, 0.79% active. Rev-erbα–FITC-DNA binding, 90 min. AID 1259318, 2017. activity, % at 10 µM;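 active means activity above about 14%, limit read from the data; passing the limit was not always enough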
NR2E3 ag-2 – NR2E3 agonists in two-hybrid cells, primary screen, cell-based, luminescence, CHO-S, Gal4-NCOR/VP16-NR2E3; Photoreceptor-specific nuclear receptor (Homo sapiens), Q9Y5X4; luciferase; inhibition of corepressor binding, % at 3.98 µM; 360,000 tested, 0.35% active;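 active means inhibition above the mean of all tested compounds plus 3 SD, cut at about 70% in these data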;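 further: higher means lower luciferase signal from less NR2E3 corepressor binding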
NR2E3 ag confirm – NR2E3 agonist confirmation in cells, cell-based, luminescence, CHO-S two-hybrid | shares compounds with NR2E3 ag-2 | CHO-S mammalian two-hybrid NR2E3-NCOR, luciferase luminescence | inhibition, % at 3.98 µM | 2,300 tested, 51% active | AID 624378, 2012;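 active means average inhibition above a cutoff equal to the mean inhibition of all tested compounds plus one SD, cut at about 70% in these data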
GAL4-VP16 luc – GAL4-VP16 reporter modulators, confirmation, counter-screen for NR2E3 agonist project, cell-based, luminescence, CHO-S, high throughput. shares compounds with NR2E3 ag-2. CHO-S GAL4-VP16 luciferase reporter. inhibition, % at 3.98 µM. 2,300 tested, 29% active. AID 624379, 2012;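 active means mean inhibition above a cutoff equal to the average over all tested compounds plus one standard deviation, cut at about 70% in these data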;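 further: luciferase from a UAS reporter driven by GAL4-VP16 transactivation; higher means less reporter light so more repression of VP16 activity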
Of the large screens only hits and unclear results are named; the others gave an inactive call (follow-up assays come after a bar, where shown).

Cn1nc(C(C)(C)C)c(NC(=O)c2ccc(F)cc2)c1C(C)(C)C	none
Cc1ccccc1C(=O)NC1CCCCN(C)C1=O (centres undefined)	none (no result: VLA-4 inh, NR2E3 ag-1, NR2E3 ag-2)
CC(NS(=O)(=O)OCC(Cl)(Cl)Cl)c1ccc(C(C)(C)C)cc1 (centres undefined)	none | NR2E3 ag confirm inactive | GAL4-VP16 luc inactive
CCNC(=O)CSc1nc2sccc2c(=O)n1-c1ccccc1	none
COc1ccc(OC)c(NS(=O)(=O)c2ccc(SC)cc2)c1	none
COc1ccc(NC(=O)c2sc3nc(N4CCOCC4)c4c(c3c2N)CC(C(C)C)OC4)c(OC)c1 (centres undefined)	none
O=C(NCc1ccccc1)N1CCN(c2ccc(Cl)c(Cl)c2)CC1	NR2E3 ag-2 77 | NR2E3 ag confirm 93 | GAL4-VP16 luc 76
CCCn1nc(NC(=O)CC(C)C)c2cc3cccc(C)c3nc21	none
Cc1ccc2[nH]c3c(N4CCc5ccccc5C4)ncnc3c2c1	none | NR2E3 ag confirm 94 | GAL4-VP16 luc 77
Cc1cc(C(=O)COC(=O)c2ccc3c(c2)OCO3)c(C)n1Cc1cccs1	NR2E3 ag-2 90 | NR2E3 ag confirm 77 | GAL4-VP16 luc 75
N#C/C(=N\Nc1cccc([N+](=O)[O-])c1)C(=O)c1ccc(Br)cc1	NR2E3 ag-2 95 | NR2E3 ag confirm 99 | GAL4-VP16 luc 86
CCN(CC)C(=O)CC[C@H]1CC[C@]2(CCCN(Cc3cccnc3)C2)O1	none (no result: VLA-4 inh, NR2E3 ag-1, PG9 binder, NR2E3 ag-2)
O=C(OCC(=O)N1CCCC1=O)c1cc(Cl)ccc1O	none
Cn1nc(C(C)(C)C)cc1C(=O)NCc1ccc(N2CCCC2=O)cc1	NR2E3 ag-2 92 | NR2E3 ag confirm 96 | GAL4-VP16 luc 87
CCOC(=O)C1=C(CC)Nc2ccccc2N/C1=N\S(=O)(=O)c1cc(Br)ccc1Br	none (no result: VLA-4 inh, NR2E3 ag-1) | NR2E3 ag confirm 88 | GAL4-VP16 luc inactive
Cn1cc(SCC(=O)Nc2nc3ccccc3s2)c2ccccc21	none | NR2E3 ag confirm inactive | GAL4-VP16 luc inactive
COC(=O)c1cc(Br)c(=O)n(Cc2ccncc2)c1	none
COc1ccc2oc(C(=O)OCC(=O)N3CCN(S(=O)(=O)c4ccc(C)cc4)CC3)c(C)c2c1	NR2E3 ag-2 70 | NR2E3 ag confirm 86 | GAL4-VP16 luc 72
Cc1ccnc2c1ccc1c(C)ccnc12	NR2E3 ag-2 78 (no result: PG9 binder, NR1D1 modulator) | NR2E3 ag confirm inactive | GAL4-VP16 luc inactive
COc1cccc(CN[C@@H]2CC[C@@]34CCCN3C(=O)CCC[C@H]4C2)c1	none (no result: VLA-4 inh, NR2E3 ag-1, PG9 binder, NR2E3 ag-2)
Oc1ccc(O)c(C=NNC(=S)NC2CC3CC2C2C=CCC32)c1 (centres undefined)	none (no result: VLA-4 inh, NR2E3 ag-1) | NR2E3 ag confirm inactive | GAL4-VP16 luc inactive
COc1ccc(S(=O)(=O)N2CCN(c3ncccn3)CC2)cc1	none
COc1ccc(Oc2c(Cl)cnn(-c3ccc(C(C)C)c(C)c3)c2=O)cc1	none (no result: VLA-4 inh, NR2E3 ag-1, PG9 binder, NR2E3 ag-2)
COC(=O)Cc1ccc(NC(=O)c2ccccc2Cl)cc1	none
COC(=O)Cc1ccc(NC(=O)c2ccc(C(C)(C)C)cc2)cc1	none | NR2E3 ag confirm inactive | GAL4-VP16 luc inactive
COc1cc(CSc2nnnn2-c2ccc(C)cc2)cc(OC)c1OC	NR2E3 ag-2 98 | NR2E3 ag confirm 94 | GAL4-VP16 luc 84
COC(=O)C1=C(CN2CCCc3ccccc32)NC(=O)NC1c1ccc(F)cc1 (centres undefined)	NR2E3 ag-2 84 | NR2E3 ag confirm inactive | GAL4-VP16 luc inactive
COc1ccc(C(=O)Nc2ccc(Br)cc2F)cc1S(=O)(=O)N1CCCC1	none (no result: VLA-4 inh, NR2E3 ag-1)

Screens (PubChem)
